The target of the first assay is T1, UniProt Q8VGL0.
T1 sequence (whole entry): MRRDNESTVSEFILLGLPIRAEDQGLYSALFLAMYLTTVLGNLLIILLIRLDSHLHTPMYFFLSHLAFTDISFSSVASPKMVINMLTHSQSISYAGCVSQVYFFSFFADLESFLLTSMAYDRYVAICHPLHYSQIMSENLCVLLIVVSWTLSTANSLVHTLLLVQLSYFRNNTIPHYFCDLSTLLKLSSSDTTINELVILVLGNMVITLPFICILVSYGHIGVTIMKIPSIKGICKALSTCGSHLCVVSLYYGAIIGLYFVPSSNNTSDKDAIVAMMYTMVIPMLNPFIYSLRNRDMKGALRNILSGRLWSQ
The note with it: stereoisomer not certain. The method, boiled down:
(§1)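 Transient luciferase assays in mammalian cell lines were common, though methods varied by source. The values come from published papers and their supplementary material, with extra details from the original authors when needed. Responsive refers to a measured signal the original authors judged statistically different from baseline, and non-responsive (inactive) to the remainder.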
Take `COc1ccccc1`: the “odorant receptor agonist call” value was “inactive”.
For `CCCCCCCCCC=CC=O`, the “odorant receptor agonist call” value was “inactive”.
Regarding `CCSCC`, the “odorant receptor agonist call” value was “inactive”.
Turning to `CCC=CCCCCC=O`, the “odorant receptor agonist call” value is “inactive”.
With `C=CC(=O)CCCCC`, the “odorant receptor agonist call” value is “inactive”.
As to `C=CC(=C)CCC=C(C)CCC=C(C)C`, the “odorant receptor agonist call” value was “inactive”.
`CCCCCC(=Cc1ccccc1)C(OC)OC`: the “odorant receptor agonist call” value is “inactive”.
In the case of `CCCCCC(C)O` (centres undefined), the “odorant receptor agonist call” value is “inactive”.
`CC1(C)CC(=O)CC(=O)C1`: the “odorant receptor agonist call” value is “inactive”.
For the molecule `CCc1nccnc1CC`, the “odorant receptor agonist call” value was “inactive”.
With `C=C(C)C1CCC(C)C(O)C1` (centres undefined), the “odorant receptor agonist call” value is “active”.
For the molecule `CCCO`, the “odorant receptor agonist call” value was “inactive”.
Consider `C=C(C)C1CC=C(C)CC1` (centres undefined), for which the “odorant receptor agonist call” value is “inactive”.
Turning to `CCCCCC=CCCC=O`, the “odorant receptor agonist call” value was “inactive”.
`CCCCCCCCCCOC(C)=O`: the “odorant receptor agonist call” value was “inactive”.
Same read-out and setting: under `CCCCCOC(=O)CC` stands “inactive”.
Consider `CSSSC`, for which the “odorant receptor agonist call” value is “inactive”.
Same read-out and setting: the entry for `O=C(OCc1ccccc1)c1ccccc1O` is “inactive”; for `O=C([O-])CCCCCCC(=O)[O-].[H+].[H+]` it is “inactive”.
Consider `CCCCCCC=CC=O`, for which the “odorant receptor agonist call” value is “inactive”.
On to `Cc1ccc(C(C)C)c(O)c1`, for which the “odorant receptor agonist call” value was “inactive”.
On to `OCCCCCCCCCO`, for which the “odorant receptor agonist call” value is “inactive”.
As for `CCCCCCC(=O)OCCCC`, the “odorant receptor agonist call” value is “inactive”.
In the case of `CC(=O)OC1(C)CCC23CC1C(C)(C)C2CCC3C` (centres undefined), the “odorant receptor agonist call” value is “inactive”.
Consider `CCCC(C)C(=O)OCC` (centres undefined), for which the “odorant receptor agonist call” value is “inactive”.
On to `CC=Cc1ccc(OC)cc1`, for which the “odorant receptor agonist call” value was “inactive”.
Consider `Cc1ccc(OC(=O)C(C)C)cc1`, for which the “odorant receptor agonist call” value was “inactive”.
For the molecule `CCCCCOC(=O)CCC`, the “odorant receptor agonist call” value was “inactive”.
Consider `CC(C)CS`, for which the “odorant receptor agonist call” value is “inactive”.
Take `C=C(C)C1CCC2(C)OC2C1` (centres undefined): the “odorant receptor agonist call” value was “inactive”.
Same read-out and setting: under `CC(=O)C=CC1=C(C)CCCC1(C)C` stands “inactive”; under `Cc1occc1SSc1ccoc1C`, “inactive”; under `CC(C)=CCCC(C)=CCOC(=O)C(C)C`, “inactive”.
For the molecule `CCCCCCCCC=CC=O`, the “odorant receptor agonist call” value was “inactive”.
Take `O=C(O)CCCCCBr`: the “odorant receptor agonist call” value was “inactive”.
Regarding `Cc1ccc2c(c1)OCC(=O)CO2`, the “odorant receptor agonist call” value was “inactive”.
On the same count and under the same terms, under `CCOC(=O)CC(C)C` stands “inactive”.

The target in a further assay is T2, UniProt Q8VGU3.
T2 sequence (whole entry): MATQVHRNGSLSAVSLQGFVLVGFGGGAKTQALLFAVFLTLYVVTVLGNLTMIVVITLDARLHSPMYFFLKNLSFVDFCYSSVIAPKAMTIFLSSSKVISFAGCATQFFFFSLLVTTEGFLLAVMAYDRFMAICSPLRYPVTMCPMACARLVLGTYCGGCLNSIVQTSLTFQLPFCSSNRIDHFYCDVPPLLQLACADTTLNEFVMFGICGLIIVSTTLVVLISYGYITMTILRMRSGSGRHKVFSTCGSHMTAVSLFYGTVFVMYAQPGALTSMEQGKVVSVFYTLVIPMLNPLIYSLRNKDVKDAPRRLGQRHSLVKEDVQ
The note with it: stereoisomer not certain. The procedure, abridged: as §1
As for `COc1ccccc1`, the “odorant receptor agonist call” value is “inactive”.
Turning to `CCCCCCCCCC=CC=O`, the “odorant receptor agonist call” value was “inactive”.
Same read-out and setting: under `CCSCC` stands “inactive”; under `CCC=CCCCCC=O`, “inactive”; under `C=CC(=O)CCCCC`, “inactive”.
Same read-out and setting: under `C=CC(=C)CCC=C(C)CCC=C(C)C` stands “inactive”; under `CCCCCC(=Cc1ccccc1)C(OC)OC`, “inactive”.
Turning to `CCCCCC(C)O` (centres undefined), the “odorant receptor agonist call” value was “inactive”.
Consider `CC1(C)CC(=O)CC(=O)C1`, for which the “odorant receptor agonist call” value is “inactive”.
Take `CCc1nccnc1CC`: the “odorant receptor agonist call” value was “inactive”.
Turning to `C=C(C)C1CCC(C)C(O)C1` (centres undefined), the “odorant receptor agonist call” value is “inactive”.
In the case of `CCCO`, the “odorant receptor agonist call” value is “inactive”.
For `C=C(C)C1CC=C(C)CC1` (centres undefined), the “odorant receptor agonist call” value was “inactive”.
`CCCCCC=CCCC=O`: the “odorant receptor agonist call” value is “inactive”.
`CCCCCCCCCCOC(C)=O`: the “odorant receptor agonist call” value is “inactive”.
Take `CCCCCOC(=O)CC`: the “odorant receptor agonist call” value is “inactive”.
The same measure, in the same setting: under `CSSSC` stands “inactive”; under `O=C(OCc1ccccc1)c1ccccc1O`, “inactive”.
`O=C([O-])CCCCCCC(=O)[O-].[H+].[H+]`: the “odorant receptor agonist call” value is “inactive”.
On the same count and under the same terms, under `CCCCCCC=CC=O` stands “inactive”; under `Cc1ccc(C(C)C)c(O)c1`, “inactive”; under `OCCCCCCCCCO`, “inactive”.
Take `CCCCCCC(=O)OCCCC`: the “odorant receptor agonist call” value is “inactive”.
Take `CC(=O)OC1(C)CCC23CC1C(C)(C)C2CCC3C` (centres undefined): the “odorant receptor agonist call” value was “active”.
As to `CCCC(C)C(=O)OCC` (centres undefined), the “odorant receptor agonist call” value was “inactive”.
Still for that read-out and setting: under `CC=Cc1ccc(OC)cc1` stands “inactive”; under `Cc1ccc(OC(=O)C(C)C)cc1`, “inactive”.
Turning to `CCCCCOC(=O)CCC`, the “odorant receptor agonist call” value was “inactive”.
Take `CC(C)CS`: the “odorant receptor agonist call” value was “inactive”.
For the molecule `C=C(C)C1CCC2(C)OC2C1` (centres undefined), the “odorant receptor agonist call” value is “inactive”.
Regarding `CC(=O)C=CC1=C(C)CCCC1(C)C`, the “odorant receptor agonist call” value was “inactive”.
The same measure, in the same setting: the entry for `Cc1occc1SSc1ccoc1C` is “inactive”.
`CC(C)=CCCC(C)=CCOC(=O)C(C)C`: the “odorant receptor agonist call” value was “inactive”.
Consider `CCCCCCCCC=CC=O`, for which the “odorant receptor agonist call” value was “inactive”.
For `O=C(O)CCCCCBr`, the “odorant receptor agonist call” value is “inactive”.
On to `Cc1ccc2c(c1)OCC(=O)CO2`, for which the “odorant receptor agonist call” value is “inactive”.
For `CCOC(=O)CC(C)C`, the “odorant receptor agonist call” value is “inactive”.
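Note: active if original authors judged signal statistically different from baseline.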
